From ChEMBL document CHEMBL1124443, “2'-Fluorinated isonucleosides. 1. Synthesis and biological activity of some methyl 2'-deoxy-2'-fluoro-2'-pyrimidinyl-D-arabinopyranosides” (J Med Chem, 1989)

How the values were obtained:
Mus musculus [1] = assay: Percent increase in life span of leukemic mice administered, with compound at 5 mkdx3, on days 1,3,6; type: functional
Outline: (§1)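 L1210 cells (10^6) were implanted ip on day 0 in female DBA/2 mice. Dosing was 5 or 25 mg/kg/day on days 1, 3 and 6 (3 doses). Daily survival monitoring; % increase in life span versus untreated controls.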

Mus musculus [2] = species: Mus musculus; assay: Weight loss in mice treated with compound at 50 mkdx5; type: functional
Outline: (§2)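 Female DBA/2 mice (19–20 g) bearing ip L1210 leukemia (10^6 cells, day 0) were dosed ip daily for 5 consecutive days starting on day 1. Mice were weighed daily, and weight loss was recorded as body weight in g.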

[3] = Therapeutic effect of compound (25 mkdx3) on mice with L1210/5-FU leukemia; No effect; conditions: mouse
Mus musculus [4] = assay: Percent increase in life span of leukemic mice administered, with compound at 25 mkdx3, on days 1,3,6; type: functional; outline: as §1
Mus musculus [5] = species: Mus musculus; assay: Weight loss in mice treated with compound at 100 mkdx5; type: functional; outline: as §2
Mus musculus [6] = species: Mus musculus; assay: Weight loss in mice treated with compound at 200 mkdx5; type: functional; outline: as §2
Mus musculus [7] = assay: Percent increase in life span of leukemic mice administered, with compound at 50 mg/kgx5, intraperitoneally; type: functional; conditions: ip, route intraperitoneal
Outline: (§3)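 Female DBA/2 mice (19–20 g) received 10^6 L1210 cells ip on day 0. Drug was given ip once daily for 5 consecutive days starting day 1. Survival was monitored daily. % ILS was derived from mean survival versus untreated mice.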

Mus musculus [8] = assay: Percent increase in life span of leukemic mice administered, with compound at 100 mg/kgx5, intraperitoneally; type: functional; conditions: ip, route intraperitoneal; outline: as §3

Structure (SMILES)	ILS (Mus musculus [1])	Weight loss (Mus musculus [2])	ILS [3]	ILS (Mus musculus [4])	Weight loss (Mus musculus [5])	Weight loss (Mus musculus [6])	ILS at 50 mg/kg (Mus musculus [7])	ILS at 100 mg/kg (Mus musculus [8])
O=c1[nH]cc(F)c(=O)[nH]1 [FLUOROURACIL]	41%	14 g	No effect	88%	14 g	14 g	–	–
Nc1ccn([C@@H]2O[C@H](CO)[C@@H](O)[C@@H]2O)c(=O)n1 [CYTARABINE]	–	–	–	–	–	–	104%	126%
